From ChEMBL document CHEMBL4184291, “Discovery of N-arylpyrroles as agonists of GPR120 for the treatment of type II diabetes” (Bioorg Med Chem Lett, 2018)

Tests used:
[1] = Protein binding in mouse plasma; assay type: ADME, cell-free; settings: read-out: PPB (converted)
[2] = tested on: Mus musculus; test: Antidiabetic activity in diet-induced obese C57Bl/6 mouse model assessed as change in plasma glucose AUC at 1 mg/kg, po administered 30 mins prior to glucose challenge measured up to 90 mins post dose by OGTT; assay type: functional
Outline: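 Diet-induced obese mice dosed orally at 0.1–3.0 mg/kg 30 min before an oral glucose load (time 0). Glucose followed from 30 min pre-glucose to 90 min post-glucose. Saxagliptin 1 mg/kg was the positive control.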

[3] = Volume of distribution at steady state in rat at 2 mg/kg, iv by LC-MS/MS analysis; assay type: ADME, organism-based; settings: in vivo, read-out: Vdss
[4] = target: Cytochrome P450 2D6 (Homo sapiens, UniProt P10635); test: Inhibition of CYP2D6 (unknown origin); assay type: ADME
[5] = target: T1, Free fatty acid receptor 4 (Rattus norvegicus, UniProt Q2AC31); test: Agonist activity at recombinant rat GPR120 expressed in HEK293 cells; assay type: functional, cell-based
T1 sequence (Q2AC31 whole entry): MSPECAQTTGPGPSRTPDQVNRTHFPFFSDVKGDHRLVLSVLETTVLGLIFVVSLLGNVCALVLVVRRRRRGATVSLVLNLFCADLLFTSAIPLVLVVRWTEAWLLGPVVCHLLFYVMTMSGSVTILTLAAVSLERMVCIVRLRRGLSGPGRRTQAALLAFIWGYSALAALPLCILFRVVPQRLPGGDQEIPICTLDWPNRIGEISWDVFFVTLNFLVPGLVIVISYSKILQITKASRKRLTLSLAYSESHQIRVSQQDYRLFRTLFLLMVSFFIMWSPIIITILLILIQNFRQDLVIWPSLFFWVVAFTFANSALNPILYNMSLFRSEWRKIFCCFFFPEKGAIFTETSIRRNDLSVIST

[6] = tested on: Mus musculus; test: Oral bioavailability in mouse at 14.6 mg/kg by LC-MS/MS analysis; assay type: ADME, organism-based; settings: in vivo
[7] = Half life in rat liver microsomes; assay type: ADME, microsome
[8] = tested on: Cavia porcellus; test: Cardiotoxicity in guinea pig assessed as effect on QRS interval at 22.4 mg/kg; assay type: toxicity, organism-based; settings: in vivo
[9] = tested on: Cavia porcellus; test: Cardiotoxicity in guinea pig assessed as effect on QTcB interval at 22.4 mg/kg; assay type: toxicity, organism-based; settings: in vivo
[10] = Volume of distribution at steady state in mouse at 1.15 mg/kg, iv by LC-MS/MS analysis; assay type: ADME, organism-based; settings: in vivo, read-out: Vdss
[11] = tested on: Mus musculus; test: Antiobesity activity in diet-induced obesity C57Bl6/J mouse model assessed as basal insulin level in plasma at 30 mg/kg qd for 15 days measured on day 15 post 6 hrs fasting (reference value: 16959 +/- 4943 pg/ml); assay type: functional
[12] = Half life in human liver microsomes; assay type: ADME, microsome
[13] = Cmax in guinea pig at 22.4 mg/kg; assay type: ADME, organism-based, Cavia porcellus; parameters: dose 22.4 mg/kg; settings: in vivo
[14] = Oral bioavailability in rat at 10 mg/kg by LC-MS/MS analysis; assay type: ADME, organism-based; settings: in vivo
[15] = tested on: Mus musculus; test: Antiobesity activity in diet-induced obesity C57Bl6/J mouse model assessed as final insulin level in plasma at 10 mg/kg qd for 15 days measured on day 15 post 6 hrs fasting (reference value: 7304 +/- 2967 pg/ml); assay type: functional
[16] = AUClast in rat at 10 mg/kg, po by LC-MS/MS analysis; assay type: ADME, organism-based; parameters: dose 10 mg/kg, time 0 - last, route oral; settings: in vivo
[17] = Protein binding in rat plasma; assay type: ADME, cell-free; settings: read-out: PPB (converted)
[18] = Clearance in dog at 1 mg/kg, iv by LC-MS/MS analysis; assay type: ADME, organism-based, Canis lupus familiaris; settings: in vivo
[19] = tested on: Mus musculus; test: Antiobesity activity in diet-induced obesity C57Bl6/J mouse model assessed as final glucose level in plasma at 10 mg/kg bid for 15 days measured on day 15 post 6 hrs fasting (reference value: 184 +/- 30 mg/dL); assay type: functional

Chain of Cytochrome P450 2D6 (P10635 whole entry): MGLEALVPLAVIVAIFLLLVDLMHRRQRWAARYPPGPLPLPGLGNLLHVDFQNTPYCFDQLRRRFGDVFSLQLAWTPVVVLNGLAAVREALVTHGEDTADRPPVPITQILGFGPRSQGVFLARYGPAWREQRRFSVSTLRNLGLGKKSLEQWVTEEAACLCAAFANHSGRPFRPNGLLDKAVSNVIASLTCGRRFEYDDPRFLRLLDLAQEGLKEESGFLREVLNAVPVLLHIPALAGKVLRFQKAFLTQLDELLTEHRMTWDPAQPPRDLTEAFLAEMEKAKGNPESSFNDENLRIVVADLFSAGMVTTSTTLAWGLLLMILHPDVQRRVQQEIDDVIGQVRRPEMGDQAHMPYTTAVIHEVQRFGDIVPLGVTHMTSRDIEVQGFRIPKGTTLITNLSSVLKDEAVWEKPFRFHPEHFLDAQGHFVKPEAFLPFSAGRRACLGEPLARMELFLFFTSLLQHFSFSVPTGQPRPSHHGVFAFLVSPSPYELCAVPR

O=C(O)CCc1cc(F)c(OCc2c(C(F)(F)F)ccn2-c2ccc(Cl)cc2)c(F)c1 gave a fraction unbound [1] of 0.0037, an Activity [2] of -54% and a Vd [3] of 0.42 L/kg. The INH [4] was > 10 µM, the EC50 [5] was 0.713 µM and the F [6] was 166%. For the same molecule, the half-life [7] was 2.2 h, the Activity [8] was “Non-Toxic” and the Activity [9] was “Non-Toxic”. It also gave a Vd [10] of 1.14 L/kg, an Activity [11] of 17067 pg/mL and a half-life [12] of 0.85 h. For the same molecule, the Cmax [13] was 105 µg/mL, the bioavailability [14] was 116% and the Activity [15] was 7756 pg/mL. For the same molecule, the AUC(0-t) [16] was 60900 ng·h/mL, the fraction unbound [17] was 0.0017 and the clearance [18] was 2.45 mL/min/kg. It also gave an Activity [19] of 170 mg/dL.
